Key:
[1] = biological target: T1, 5-hydroxytryptamine receptor 1A (Homo sapiens) (UniProt P08908); assay: Agonist activity at human recombinant 5-HT1A receptor expressed in HeLa cells after 30 mins by [35S]GTPgammaS binding assay; assay type: functional, cell-based
T1 sequence (whole entry): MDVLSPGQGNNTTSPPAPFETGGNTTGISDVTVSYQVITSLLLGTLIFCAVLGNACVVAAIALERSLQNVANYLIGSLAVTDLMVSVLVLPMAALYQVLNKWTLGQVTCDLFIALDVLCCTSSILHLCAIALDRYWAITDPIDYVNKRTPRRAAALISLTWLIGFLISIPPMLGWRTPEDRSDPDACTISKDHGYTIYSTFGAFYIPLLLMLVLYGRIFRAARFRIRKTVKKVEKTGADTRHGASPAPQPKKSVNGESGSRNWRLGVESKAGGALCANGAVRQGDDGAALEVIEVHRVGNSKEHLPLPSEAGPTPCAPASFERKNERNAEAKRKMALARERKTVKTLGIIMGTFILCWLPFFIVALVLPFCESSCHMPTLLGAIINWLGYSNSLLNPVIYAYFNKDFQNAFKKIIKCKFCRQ
Procedure, shortened: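 HeLa membranes expressing human 5-HT1A (50–70 µg protein) in 20 mM HEPES, 3 mM MgSO4, 120 mM NaCl pH 7.4 with 30 µM GDP; test drug 0.01 nM–10 µM, 20 min at 30 °C, then 200 pM [35S]GTPγS for 30 min at 30 °C. Nonspecific with 10 µM GTPγS; filtration and scintillation counting. Emax as % of maximal 8-OH-DPAT stimulation; pD2 = −log EC50.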

[2] = biological target: T1, 5-hydroxytryptamine receptor 1A (Homo sapiens); assay: Agonist activity at human recombinant 5-HT1A receptor expressed in HeLa cells after 30 mins by [35S]GTPgammaS binding assay relative to control; assay type: functional, cell-based
Procedure, shortened: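 HeLa membranes (50–70 µg protein) in 20 mM HEPES, 3 mM MgSO4, 120 mM NaCl, pH 7.4, preincubated 20 min at 30 °C with 30 µM GDP and drug (0.01 nM–10 µM), then 200 pM [35S]GTPγS added for 30 min at 30 °C. Nonspecific binding with 10 µM GTPγS. Filtration and scintillation counting. Data expressed as % increase over basal, 8-OH-DPAT maximum = 100%. Emax and pD2 derived.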

[3] = biological target: T2, 5-hydroxytryptamine receptor 1A (Homo sapiens, UniProt P08908); assay: Displacement of [3H]8-OH-DPAT from human recombinant 5-HT1A receptor expressed in HeLa cells after 30 mins by liquid scintillation counting; assay type: cell-based
T2 sequence (P08908 whole entry): T1 sequence (whole entry)
Procedure, shortened: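 HeLa cells stably carrying genomic clone G-21 were grown in DMEM with 10% FCS, then lysed in Tris/EDTA pH 7.4. Membranes (80–90 µg protein) were incubated in 50 mM Tris, 2.5 mM MgCl2, 10 µM pargyline, pH 7.4, with 1 nM [3H]8-OH-DPAT and competitor (1 pM–1 µM) for 30 min at 30 °C, in triplicate. Nonspecific binding with 10 µM 5-HT. pKi from 2–3 experiments.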

[4] = biological target: T3, Alpha-1B adrenergic receptor (Rattus norvegicus) (UniProt P15823); assay: Antagonist activity at alpha1B adrenoceptor in Wistar rat spleen assessed as phenylephrine-induced contractions after 30 mins
T3 sequence (whole entry): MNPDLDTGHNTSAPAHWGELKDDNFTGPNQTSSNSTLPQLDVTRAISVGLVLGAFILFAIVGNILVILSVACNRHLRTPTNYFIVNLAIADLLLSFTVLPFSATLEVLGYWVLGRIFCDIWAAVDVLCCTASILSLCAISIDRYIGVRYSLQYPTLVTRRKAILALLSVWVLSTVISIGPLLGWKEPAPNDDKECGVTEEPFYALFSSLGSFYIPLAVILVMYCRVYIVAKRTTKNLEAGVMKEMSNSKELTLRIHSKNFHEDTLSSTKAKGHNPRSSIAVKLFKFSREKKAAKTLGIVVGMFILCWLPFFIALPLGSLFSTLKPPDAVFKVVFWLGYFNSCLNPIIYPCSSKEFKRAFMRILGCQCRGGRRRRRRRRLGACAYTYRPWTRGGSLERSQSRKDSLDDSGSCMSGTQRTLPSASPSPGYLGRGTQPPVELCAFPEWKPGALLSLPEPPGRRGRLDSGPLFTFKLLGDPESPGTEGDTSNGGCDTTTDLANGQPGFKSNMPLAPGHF
Procedure, shortened: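 Spleen strips (bisected longitudinally) in Krebs with 4 µM propranolol, 1 g resting tension, 2 h equilibration. Cumulative phenylephrine curves recorded isometrically at 30 min intervals, the first discarded and the second used as control. Antagonist pre-equilibrated 30 min before a repeat agonist curve.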

Rattus norvegicus = species: Rattus norvegicus; assay: Selectivity ratio of Kb for alpha1D adrenoceptor in Wistar rat thoracic aorta to Kb for alpha1B adrenoceptor in Wistar rat spleen; assay type: tissue-based

SMILES	pD2 [1]	Emax [2]	Ki [3]	pKb [4]	Ratio (Rattus norvegicus)
COc1ccccc1N1CCN(CC2COC3(CCOCC3)O2)CC1 (configuration not stated)	6.82	31%	46.8 nM	7.17	1.44
COc1ccccc1N1CCN(CC2COC3(CCN(c4ccccc4)CC3)O2)CC1 (configuration not stated)	7.14	42%	15.8 nM	7.56	0.74
COc1ccccc1N1CCN(CC2COC3(CCNCC3)O2)CC1 (configuration not stated)	–	–	158 nM	7.78	0.13
COc1ccccc1N1CCN(CC2COC3(CCN(S(=O)(=O)c4ccc(C)cc4)CC3)O2)CC1 (configuration not stated)	7.33	28%	26.9 nM	7.91	0.11
COc1ccccc1N1CCN(CC2COC3(CCN(c4ccccn4)CC3)O2)CC1 (configuration not stated)	6.49	41%	8.91 nM	7.86	0.1
COc1ccccc1N1CCN(CC2COC3(CCSCC3)O2)CC1 (configuration not stated)	7.48	36%	9.33 nM	7.63	0.16
COc1ccccc1N1CCN(CC2COC3(CCN(S(=O)(=O)c4ccc([N+](=O)[O-])cc4)CC3)O2)CC1 (configuration not stated)	7.65	37%	24.5 nM	7.75	1.86
COc1ccccc1N1CCN(CC2COC3(CCN(C(C)=O)CC3)O2)CC1 (configuration not stated)	–	–	64.6 nM	7.72	0.05
COc1ccccc1N1CCN(CC2COC3(CCN(C(=O)C4CCCN4)CC3)O2)CC1 (configuration not stated)	–	–	36.3 nM	7.86	0.07
COc1ccccc1N1CCN(CC2COC3(CCN(C(=O)c4ccc(C(F)(F)F)cc4)CC3)O2)CC1 (configuration not stated)	–	–	50.1 nM	8.33	0.09
CCCCNC(=O)N1CCC2(CC1)OCC(CN1CCN(c3ccccc3OC)CC1)O2 (configuration not stated)	6.53	30%	79.4 nM	7.4	0.77
COc1ccccc1N1CCN(CC2COC3(CCN(C(=O)c4ccco4)CC3)O2)CC1 (configuration not stated)	7.12	33%	42.7 nM	7.69	0.49
COc1ccccc1N1CCN(CC2COC3(CCN(C(=O)NC(C)(C)C)CC3)O2)CC1 (configuration not stated)	–	–	87.1 nM	7.42	0.13
COc1ccccc1N1CCN(CC2COC3(CCN(S(=O)(=O)c4cccs4)CC3)O2)CC1 (configuration not stated)	–	–	60.3 nM	8.05	0.16
COc1ccccc1N1CCN(CC2COC3(CCN(S(C)(=O)=O)CC3)O2)CC1 (configuration not stated)	–	–	145 nM	7.46	0.52
COc1ccccc1N1CCN(CC2COC3(CCN(S(=O)(=O)c4cccc([N+](=O)[O-])c4)CC3)O2)CC1 (configuration not stated)	–	–	43.7 nM	8.14	0.69
COc1ccccc1N1CCN(CC2COC3(CCS(=O)(=O)CC3)O2)CC1 (configuration not stated)	–	–	81.3 nM	7.66	0.34
COc1ccccc1N1CCN(CC2COC3(CCN(C(=O)C4CCCCC4)CC3)O2)CC1 (configuration not stated)	7.29	33%	20.4 nM	7.33	0.49
COc1ccccc1N1CCN(CC2COC3(CCN(S(=O)(=O)c4ccccc4)CC3)O2)CC1 (configuration not stated)	–	–	52.5 nM	7.94	0.13
COc1ccccc1N1CCN(CC2COC3(CCCCC3)O2)CC1 (configuration not stated)	8.61	48%	5.13 nM	6.72	14.4
COc1ccccc1N1CCN(CC2COC3(CCN(C(=O)c4ccccc4)CC3)O2)CC1 (configuration not stated)	–	–	58.9 nM	8.19	0.18
COc1ccccc1N1CCN(CC2COC3(CCN(S(=O)(=O)c4ccc(Cl)cc4)CC3)O2)CC1 (configuration not stated)	–	–	37.2 nM	7.36	1.02
COc1ccccc1N1CCN(CC2COC3(CCN(S(=O)(=O)c4ccc(OC(F)(F)F)cc4)CC3)O2)CC1 (configuration not stated)	–	–	69.2 nM	7.74	0.42
COc1ccccc1N1CCN(CC2COC3(CCN(C(=O)Nc4ccccc4)CC3)O2)CC1 (configuration not stated)	7.22	28%	33.1 nM	8.18	0.12
COc1ccccc1N1CCN(CC2COC3(CCN(Cc4ccccc4)CC3)O2)CC1 (configuration not stated)	7.21	45%	14.5 nM	7.18	26.3
COc1ccccc1N1CCN(CC2COC3(CCN(C(=O)C(F)(F)F)CC3)O2)CC1 (configuration not stated)	–	–	324 nM	8	0.31
